pIC50: −log10 of the molar value. Activity calls are given as the source filed them. The calls are words filed in the database; no cut-off is given here.
How the values were obtained:
[1] = molecular target: T1, Prostaglandin G/H synthase 1 (Ovis aries, UniProt P05979); experiment: Inhibition of ovine COX1 pre-incubated for 10 mins before arachidonic acid substrate addition by enzyme immunoassay
T1 sequence (P05979 whole entry): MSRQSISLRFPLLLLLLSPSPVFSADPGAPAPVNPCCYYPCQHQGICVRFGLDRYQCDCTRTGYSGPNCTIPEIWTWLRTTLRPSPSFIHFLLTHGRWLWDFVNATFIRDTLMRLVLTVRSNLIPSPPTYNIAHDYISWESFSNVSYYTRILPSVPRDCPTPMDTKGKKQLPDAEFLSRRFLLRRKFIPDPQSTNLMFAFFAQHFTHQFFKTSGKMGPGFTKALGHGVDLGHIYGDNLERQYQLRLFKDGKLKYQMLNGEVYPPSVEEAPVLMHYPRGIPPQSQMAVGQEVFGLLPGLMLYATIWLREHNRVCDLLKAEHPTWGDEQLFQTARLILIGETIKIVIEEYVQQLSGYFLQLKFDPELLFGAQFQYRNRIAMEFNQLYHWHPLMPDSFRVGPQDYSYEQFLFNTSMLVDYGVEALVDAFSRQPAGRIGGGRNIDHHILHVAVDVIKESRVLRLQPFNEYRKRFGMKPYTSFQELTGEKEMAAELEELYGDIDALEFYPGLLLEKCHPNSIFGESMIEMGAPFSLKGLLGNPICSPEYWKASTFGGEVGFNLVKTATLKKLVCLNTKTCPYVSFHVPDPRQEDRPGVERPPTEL
Method in brief: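 Ovine COX-1 pre-incubated with inhibitor for 10 min at 37 °C, then 5 μM arachidonic acid for 2 min at 37 °C. Stopped with HCl; PGH2 reduced to PGF2α with SnCl2 and measured by competitive EIA (PG antibody, PG-acetylcholinesterase conjugate), absorbance at 412 nm.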

[2] = molecular target: T2, Fatty-acid amide hydrolase 1 (Rattus norvegicus, UniProt P97612); experiment: Inhibition of FAAH in rat brain homogenates pre-incubated for 10 mins before addition of [3H]anandamide and [3H]AEA substrates for 30 mins by liquid scintillation counting; assay type: tissue-based; settings: for pIC50: read-out: IC50
T2 sequence (P97612 whole entry): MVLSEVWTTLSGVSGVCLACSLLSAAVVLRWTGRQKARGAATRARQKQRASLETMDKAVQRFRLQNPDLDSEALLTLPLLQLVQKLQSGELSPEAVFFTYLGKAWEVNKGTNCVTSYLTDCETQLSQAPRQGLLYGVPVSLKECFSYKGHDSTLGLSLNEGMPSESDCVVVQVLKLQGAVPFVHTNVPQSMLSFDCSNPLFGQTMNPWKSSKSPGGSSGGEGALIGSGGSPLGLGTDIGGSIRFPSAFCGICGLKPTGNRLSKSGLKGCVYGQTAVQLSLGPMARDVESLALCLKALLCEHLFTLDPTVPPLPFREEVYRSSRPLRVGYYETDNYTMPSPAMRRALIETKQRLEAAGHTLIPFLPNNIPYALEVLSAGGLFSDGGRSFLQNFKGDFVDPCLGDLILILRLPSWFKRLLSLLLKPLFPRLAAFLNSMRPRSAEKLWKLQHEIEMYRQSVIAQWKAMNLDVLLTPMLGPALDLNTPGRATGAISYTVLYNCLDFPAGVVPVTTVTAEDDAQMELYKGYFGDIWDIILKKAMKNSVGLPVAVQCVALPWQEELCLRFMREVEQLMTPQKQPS
Method in brief: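 Rat whole-brain homogenate (50 ug protein/sample) in 50 mM TRIS pH 7.4, 0.05 % fatty acid free BSA; inhibitor pre-incubated 10 min, then 1 uM unlabelled AEA plus 0.6 nM [3H]-AEA added for 30 min at 37°C. Stopped with cold 1:1 CHCl3/MeOH; aqueous phase counted.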

[3] = molecular target: T3, Prostaglandin G/H synthase 2 (Homo sapiens, UniProt P35354); experiment: Inhibition of human COX2 pre-incubated for 10 mins before substrate addition by enzyme immunoassay
T3 sequence (P35354 whole entry): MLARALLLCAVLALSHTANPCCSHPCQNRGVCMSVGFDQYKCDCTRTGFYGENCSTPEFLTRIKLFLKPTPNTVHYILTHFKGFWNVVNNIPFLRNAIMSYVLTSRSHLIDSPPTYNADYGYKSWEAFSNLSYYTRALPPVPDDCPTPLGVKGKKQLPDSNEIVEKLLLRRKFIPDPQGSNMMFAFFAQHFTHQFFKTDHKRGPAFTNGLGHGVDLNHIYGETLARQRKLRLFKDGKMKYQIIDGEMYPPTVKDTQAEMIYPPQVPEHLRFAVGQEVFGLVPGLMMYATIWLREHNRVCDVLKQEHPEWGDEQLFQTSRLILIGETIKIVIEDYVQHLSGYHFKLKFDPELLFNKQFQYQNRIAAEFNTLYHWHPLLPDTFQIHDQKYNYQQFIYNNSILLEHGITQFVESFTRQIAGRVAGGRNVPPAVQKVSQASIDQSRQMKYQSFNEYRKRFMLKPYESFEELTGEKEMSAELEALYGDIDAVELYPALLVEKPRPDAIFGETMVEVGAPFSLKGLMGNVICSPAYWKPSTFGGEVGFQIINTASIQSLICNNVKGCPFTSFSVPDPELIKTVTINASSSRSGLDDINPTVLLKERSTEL

[4] = molecular target: T4, Fatty-acid amide hydrolase 1 (Rattus norvegicus) (UniProt P97612); settings: Brain, 30 uM
T4 sequence (whole entry): T2 sequence (P97612 whole entry)

[5] = molecular target: T4, Fatty-acid amide hydrolase 1 (Rattus norvegicus); experiment: Potency index, ratio of IC50 for carprofen to IC50 for compound against FAAH in rat brain homogenates pre-incubated for 10 mins before addition of [3H]anandamide and [3H]AEA substrates for 30 mins by liquid scintillation counting; assay type: tissue-based

Structure (SMILES): C[C@H](C(=O)O)c1ccc2c(c1)[nH]c1ccc(Cl)cc12
- pIC50 [1]: 5.25

Structure (SMILES): C[C@@H](C(=O)O)c1ccc2c(c1)[nH]c1ccc(Cl)cc12
- pIC50 [1]: < 4.00

Structure (SMILES): C[C@H](C(=O)O)c1ccc2c3cc(Cl)ccc3n(C(=O)c3ccc(Cl)cc3)c2c1
- pIC50 [2]: < 4.00
- pIC50 [3]: 4.33
- pIC50 [1]: 4.35

Structure (SMILES): C[C@@H](C(=O)O)c1ccc2c3cc(Cl)ccc3n(C(=O)c3ccc(Cl)cc3)c2c1
- pIC50 [2]: 4.83
- pIC50 [3]: < 4.00
- pIC50 [1]: < 4.00

Structure (SMILES): C[C@H](C(=O)O)c1ccc2c3cc(Cl)ccc3n(C(=O)c3cocn3)c2c1
- pIC50 [2]: < 4.00
- pIC50 [3]: 5.60
- pIC50 [1]: 5.39

Structure (SMILES): C[C@@H](C(=O)O)c1ccc2c3cc(Cl)ccc3n(C(=O)c3cocn3)c2c1
- pIC50 [2]: 4.27
- pIC50 [3]: < 4.00
- pIC50 [1]: < 4.00

Structure (SMILES): COc1cccc(Cn2c3ccc(Cl)cc3c3ccc(C(C)C(=O)O)cc32)c1 (racemic)
- pIC50 [2]: 4.49
- pIC50 [3]: < 4.00
- pIC50 [1]: < 4.00

Structure (SMILES): CC(C(=O)O)c1ccc2c3cc(Cl)ccc3n(C(=O)c3ccc(F)cc3)c2c1 (racemic)
- pIC50 [2]: 4.51
- pIC50 [3]: < 4.00
- pIC50 [1]: < 4.00

Structure (SMILES): COc1ccc(C(=O)n2c3ccc(Cl)cc3c3ccc(C(C)C(=O)O)cc32)cc1 (racemic)
- pIC50 [2]: 4.97
- pIC50 [3]: < 4.00
- pIC50 [1]: < 4.00

Structure (SMILES): CC(C(=O)O)c1ccc2c3cc(Cl)ccc3n(C(=O)c3cccc(Cl)c3)c2c1 (racemic)
- pIC50 [2]: 4.70
- pIC50 [3]: < 4.00
- pIC50 [1]: < 4.00

Structure (SMILES): CC(C(=O)O)c1ccc2c3cc(Cl)ccc3n(C(=O)c3ccccc3Cl)c2c1 (racemic)
- pIC50 [2]: 4.22
- pIC50 [3]: < 4.00
- pIC50 [1]: < 4.00

Structure (SMILES): CC(C(=O)O)c1ccc2c3cc(Cl)ccc3n(C(=O)c3ccc(Cl)c(Cl)c3)c2c1 (racemic)
- pIC50 [2]: < 4.00
- pIC50 [3]: < 4.00
- pIC50 [1]: < 4.00

Structure (SMILES): CC(C(=O)O)c1ccc2c3cc(Cl)ccc3n(C(=O)c3cocn3)c2c1 (racemic)
- pIC50 [2]: 4.07
- pIC50 [3]: 4.56
- pIC50 [1]: 4.52

Structure (SMILES): CC(C(=O)O)c1ccc2c3cc(Cl)ccc3n(C(=O)c3cnc[nH]3)c2c1 (racemic)
- pIC50 [2]: 5.25
- pIC50 [3]: < 4.00
- pIC50 [1]: 4.89

Structure (SMILES): CC(C(=O)O)c1ccc2c3cc(Cl)ccc3n(C(=O)c3cscn3)c2c1 (racemic)
- pIC50 [2]: < 4.00
- pIC50 [3]: < 4.00
- pIC50 [1]: < 4.00

Structure (SMILES): CC(C(=O)O)c1ccc2c3cc(Cl)ccc3n(C)c2c1 (racemic)
- pIC50 [2]: 4.81
- pIC50 [3]: < 4.00
- pIC50 [1]: < 4.00

Structure (SMILES): CC(C(=O)O)c1ccc2c3cc(Cl)ccc3n(Cc3ccccc3)c2c1 (racemic)
- pIC50 [2]: 4.63
- pIC50 [3]: < 4.00
- pIC50 [1]: < 4.00

Structure (SMILES): CC(C(=O)O)c1ccc2c3cc(Cl)ccc3n(Cc3ccc(C#N)cc3)c2c1 (racemic)
- pIC50 [2]: 4.48
- pIC50 [3]: < 4.00
- pIC50 [1]: < 4.00

Structure (SMILES): CC(C(=O)O)c1ccc2c3cc(Cl)ccc3n(Cc3ccc(Cl)cc3)c2c1 (racemic)
- pIC50 [2]: 4.99
- pIC50 [3]: < 4.00
- pIC50 [1]: < 4.00

Structure (SMILES): COc1ccc(Cn2c3ccc(Cl)cc3c3ccc(C(C)C(=O)O)cc32)cc1 (racemic)
- pIC50 [2]: 5.08
- pIC50 [3]: < 4.00
- pIC50 [1]: < 4.00

Structure (SMILES): COc1ccccc1Cn1c2ccc(Cl)cc2c2ccc(C(C)C(=O)O)cc21 (racemic)
- pIC50 [2]: < 4.00
- inhibition [4]: inactive
- pIC50 [3]: < 4.00
- pIC50 [1]: < 4.00

Structure (SMILES): CCCCCCS(=O)(=O)n1c2ccc(Cl)cc2c2ccc(C(C)C(=O)O)cc21 (racemic)
- pIC50 [2]: 4.30
- pIC50 [3]: < 4.00
- pIC50 [1]: < 4.00

Structure (SMILES): CCCCCCNC(=O)n1c2ccc(Cl)cc2c2ccc(C(C)C(=O)O)cc21 (racemic)
- pIC50 [2]: 5.49
- pIC50 [3]: < 4.00
- pIC50 [1]: < 4.00

Structure (SMILES): CNC(=O)n1c2ccc(Cl)cc2c2ccc(C(C)C(=O)O)cc21 (racemic)
- pIC50 [2]: < 4.00
- pIC50 [3]: < 4.00
- pIC50 [1]: < 4.00

Structure (SMILES): CCCCNC(=O)n1c2ccc(Cl)cc2c2ccc(C(C)C(=O)O)cc21 (racemic)
- pIC50 [2]: < 4.00
- pIC50 [3]: < 4.00
- pIC50 [1]: < 4.00

Structure (SMILES): CCCCCCCCNC(=O)n1c2ccc(Cl)cc2c2ccc(C(C)C(=O)O)cc21 (racemic)
- pIC50 [2]: 4.57
- pIC50 [3]: < 4.00
- pIC50 [1]: 4.81

Structure (SMILES): CC(C(=O)O)c1ccc2c3cc(Cl)ccc3n(C(=O)Nc3ccc(Cl)cc3)c2c1 (racemic)
- pIC50 [2]: 3.99
- pIC50 [3]: < 4.00
- pIC50 [1]: 4.38

Structure (SMILES): CCCCCCN(C)C(=O)n1c2ccc(Cl)cc2c2ccc(C(C)C(=O)O)cc21 (racemic)
- pIC50 [2]: < 4.00
- pIC50 [3]: < 4.00
- pIC50 [1]: < 4.00

Structure (SMILES): CC(C(=O)O)c1ccc2c3cc(Cl)ccc3n(C(=O)NC3CCCCC3)c2c1 (racemic)
- pIC50 [2]: < 4.00
- pIC50 [3]: < 4.00
- pIC50 [1]: < 4.00

Structure (SMILES): CCCCCCOC(=O)n1c2ccc(Cl)cc2c2ccc(C(C)C(=O)O)cc21 (racemic)
- pIC50 [2]: 4.50
- pIC50 [3]: < 4.00
- pIC50 [1]: 4.76

Structure (SMILES): CC(=O)n1c2ccc(Cl)cc2c2ccc(C(C)C(=O)O)cc21 (racemic)
- pIC50 [2]: < 4.00
- pIC50 [3]: < 4.00
- pIC50 [1]: < 4.00

Structure (SMILES): CC(C(=O)O)c1ccc2c3cc(Cl)ccc3n(C(=O)c3ccccc3)c2c1 (racemic)
- pIC50 [2]: 4.60
- pIC50 [3]: < 4.00
- pIC50 [1]: < 4.00

Structure (SMILES): CC(C(=O)O)c1ccc2c3cc(Cl)ccc3n(C(=O)c3ccc(Cl)cc3)c2c1 (racemic)
- pIC50 [2]: 4.66
- pIC50 [3]: 4.14
- pIC50 [1]: 4.13

Structure (SMILES): CC(C(=O)O)c1ccc2c(c1)[nH]c1ccccc12 (racemic)
- pIC50 [2]: 5.34
- pIC50 [3]: < 4.00
- pIC50 [1]: < 4.00

Structure (SMILES): COC(=O)C(C)c1ccc2c(c1)[nH]c1ccc(Cl)cc12 (racemic)
- pIC50 [2]: 4.66
- pIC50 [3]: < 4.00
- pIC50 [1]: < 4.00

Structure (SMILES): CC(C(=O)NCCO)c1ccc2c(c1)[nH]c1ccc(Cl)cc12 (racemic)
- pIC50 [2]: < 4.00
- pIC50 [3]: < 4.00
- pIC50 [1]: < 4.00

Structure (SMILES): CC(C(=O)Nc1ccccc1)c1ccc2c(c1)[nH]c1ccc(Cl)cc12 (racemic)
- pIC50 [2]: 5.54
- Ratio IC50 [5]: 26
- pIC50 [3]: < 4.00
- pIC50 [1]: < 4.00

Structure (SMILES): CC(C(=O)O)c1ccc2c3cc(Cl)ccc3n(S(=O)(=O)c3ccc(Cl)cc3)c2c1 (racemic)
- pIC50 [2]: 5.32
- pIC50 [3]: < 4.00
- pIC50 [1]: < 4.00

Structure (SMILES): CC(C(=O)O)c1ccc2c(c1)[nH]c1ccc(Cl)cc12 (racemic) [CARPROFEN]
- pIC50 [1]: 4.65

Structure (SMILES): CC(C)Cc1ccc(C(C)C(=O)O)cc1 (centres undefined) [IBUPROFEN]
- IC50 [2]: Not Active

Reference: ChEMBL document CHEMBL2169800 (J Med Chem, 2012)
